The structures appear in SMILES notation. pEC50, pKi: −log10 of the molar value. Square brackets hold non-standard residues; d marks the D form. Peptide text beside a SMILES is read from it. * marks the point of attachment. sY = N[C@@H](Cc1ccc(OS(=O)(=O)O)cc1)C(=O)O; Nle = CCCC[C@H](N)C(=O)O; Boc = CC(C)(C)OC(=O)*

For experiment [1], the species on record is Cavia porcellus. Briefly: Agonist activity by measuring the ability to stimulate the contraction of the isolated guinea pig ileum. The class given is functional.
The species named for another experiment is Mus musculus. As to the kind of experiment: Potency in displacing [3H]propionyl-CCK-8 from mouse brain membranes. The format is functional. Summed up:
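Displacement of [3H]propionyl-CCK8 at 0.4 nM (KD = 0.2 nM) from brain tissue. Data are mean ± SEM of three independent experiments, each in triplicate.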

The species entered for experiment [2] is Cavia porcellus. Briefly: Agonist activity by measuring the effect on amylase secretion from guinea pig acini. The class given is functional.
For experiment [3], the species on record is Cavia porcellus. As to the kind of experiment: Potency in displacing [3H]Boc(Nle28,Nle31)-CCk27-33 from guinea pig pancreatic acini. The class given is functional. The gist of the method: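 Radioligand binding on guinea pig pancreatic acini with [3H]Boc(Nle28,Nle31)-CCK27-33 at 0.5 nM (KD = 1 nM). Values are mean ± SEM of three separate experiments, each run in triplicate.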

For a further experiment, the target named is T1, Cholecystokinin receptor (Mus musculus, UniProt O08786+P56481).
T1 sequence (O08786 whole entry): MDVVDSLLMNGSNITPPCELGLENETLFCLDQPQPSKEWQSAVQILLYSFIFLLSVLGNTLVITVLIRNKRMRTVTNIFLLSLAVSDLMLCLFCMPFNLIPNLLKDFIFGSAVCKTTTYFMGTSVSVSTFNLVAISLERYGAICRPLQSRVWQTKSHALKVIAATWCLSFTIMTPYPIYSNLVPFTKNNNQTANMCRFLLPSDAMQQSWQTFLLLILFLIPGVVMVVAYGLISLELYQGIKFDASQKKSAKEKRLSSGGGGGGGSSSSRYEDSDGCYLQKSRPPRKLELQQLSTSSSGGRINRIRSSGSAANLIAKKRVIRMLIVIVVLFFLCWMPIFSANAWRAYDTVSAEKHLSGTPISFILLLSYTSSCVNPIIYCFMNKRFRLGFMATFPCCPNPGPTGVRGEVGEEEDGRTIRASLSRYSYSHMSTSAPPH
T1 sequence (P56481 whole entry): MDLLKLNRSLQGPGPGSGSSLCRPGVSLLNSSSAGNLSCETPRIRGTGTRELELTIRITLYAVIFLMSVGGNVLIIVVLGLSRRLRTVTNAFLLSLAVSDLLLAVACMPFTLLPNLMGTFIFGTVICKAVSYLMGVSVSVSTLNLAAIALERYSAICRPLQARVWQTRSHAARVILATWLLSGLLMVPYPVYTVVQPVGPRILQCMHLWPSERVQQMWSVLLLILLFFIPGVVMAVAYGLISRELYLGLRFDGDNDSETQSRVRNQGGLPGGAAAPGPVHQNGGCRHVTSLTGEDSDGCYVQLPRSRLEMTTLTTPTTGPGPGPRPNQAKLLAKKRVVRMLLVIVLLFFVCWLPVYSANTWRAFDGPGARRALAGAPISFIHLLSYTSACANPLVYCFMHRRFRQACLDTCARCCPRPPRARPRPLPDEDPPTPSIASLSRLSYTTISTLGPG
Briefly: Potency in displacing [3H]propionyl-Cholecystokinin from mouse brain membranes. Summed up: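 Competition binding on brain membranes against [³H]propionyl-CCK₈ used at 0.4 nM (K_D = 0.2 nM). Values are mean ± SEM of three separate experiments, each run in triplicate.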

As usually defined, the pEC50 is the negative decadic logarithm of the EC50, by convention in mol/L. A higher pEC50 goes with a low EC50. For orientation: pKi means the negative decadic logarithm of the Ki, by convention in mol/L. The low end stands for a large Ki, the high end for a small Ki. Regarding `CCCC[C@H](NC(=O)[C@H](Cc1ccc(OS(=O)(=O)O)cc1)NC(=O)OC(C)(C)C)C(=O)NCC(=O)N[C@@H](Cc1c[nH]c2ccccc12)C(=O)N[C@@H](CCCC)C(=O)N[C@@H](CC(=O)O)C(=O)N[C@@H](Cc1ccccc1)C(N)=O` (Boc-[sY][Nle]GW[Nle]DF-NH2), the figures for the pEC50 in the experiment listed under Cavia porcellus [1] and in the experiment listed under Cavia porcellus [2] were 9.40 and 9.80, respectively. For the same molecule, the negative-log Ki (pKi) was 9.89 in the experiment listed under Mus musculus and 8.54 in the experiment listed under Cavia porcellus [3].
As to `CCCC[C@H](NC(=O)[C@H](Cc1ccc(OS(=O)(=O)O)cc1)NC(=O)OC(C)(C)C)C(=O)NCC(=O)N[C@@H](Cc1c[nH]c2ccccc12)C(=O)N[C@H](CCCN)C(=O)N[C@@H](CC(=O)O)C(=O)N[C@@H](Cc1ccccc1)C(N)=O`, the pEC50 in the experiment listed under Cavia porcellus [1] is 6.72; in the experiment filed under Cavia porcellus [2] it was 7.66. Moreover, the negative-log Ki (pKi) is 6.96 in the experiment filed under Mus musculus and 6.41 in the experiment filed under Cavia porcellus [3].
The like results for `CCCC[C@H](NC(=O)[C@H](Cc1ccc(OS(=O)(=O)O)cc1)NC(=O)OC(C)(C)C)C(=O)NCC(=O)N[C@@H](Cc1c[nH]c2ccccc12)C(=O)N[C@@H](CCC(=O)O)C(=O)N[C@@H](CC(=O)O)C(=O)N[C@@H](Cc1ccccc1)C(N)=O` (Boc-[sY][Nle]GWEDF-NH2) were, in that order, under 6.00, under 5.00, under 5.00 and under 5.00.
The like results for `CCCC[C@H](NC(=O)[C@H](Cc1ccc(OS(=O)(=O)O)cc1)NC(=O)OC(C)(C)C)C(=O)NCC(=O)N[C@@H](Cc1c[nH]c2ccccc12)C(=O)N[C@@H](C)C(=O)N[C@@H](CC(=O)O)C(=O)N[C@@H](Cc1ccccc1)C(N)=O` (Boc-[sY][Nle]GWADF-NH2) were, in that order, 6.96, 7.60, 7.85 and 5.96.
For orientation: Ki means a measure of affinity in units of concentration, obtained from inhibition or displacement. High values mean weaker binding, low ones tighter binding. Regarding `CSCC[C@H](NC(=O)[C@H](Cc1ccc(OS(=O)(=O)O)cc1)NC(=O)[C@@H](N)CC(=O)O)C(=O)NCC(=O)N[C@@H](Cc1c[nH]c2ccccc12)C(=O)N[C@@H](CCSC)C(=O)N[C@@H](CC(=O)O)C(=O)N[C@@H](Cc1ccccc1)C(N)=O` [SINCALIDE], the pEC50 in the experiment filed under Cavia porcellus [1] was 9.15; in the experiment listed under Cavia porcellus [2], 9.89. On Cholecystokinin receptor, this molecule registered a Ki of 0.3 nM. The same molecule had a negative-log Ki (pKi) in the experiment filed under Cavia porcellus [3] of 8.60.
Consider `CCCC[C@H](NC(=O)[C@H](Cc1ccc(OS(=O)(=O)O)cc1)NC(=O)OC(C)(C)C)C(=O)NCC(=O)N[C@@H](Cc1c[nH]c2ccccc12)C(=O)N[C@@H](Cc1ccccc1)C(=O)N[C@@H](CC(=O)O)C(=O)N[C@@H](Cc1ccccc1)C(N)=O` (Boc-[sY][Nle]GWFDF-NH2), for which the pEC50 in the experiment listed under Cavia porcellus [1] is 7.96; in the experiment listed under Cavia porcellus [2] it was 8.47. In addition, the pKi in the experiment listed under Mus musculus was 8.43; in the experiment listed under Cavia porcellus [3], 6.66.
